According to ChEMBL document CHEMBL1123846, “Chemical differentiating agents. Differentiation of HL-60 cells by hexamethylenebis[acetamide] analogues” (1987):

Legend:
HL-60 [1] = assay: Percent of viability for HL-60 cells was determined by dividing number of viable differentiated cells by total number of viable cells, at concentration of 2.5 mM; format: functional, Homo sapiens
Summary of the method: (§1)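 HL-60 cultures were seeded at 2×10^5/mL with agent added from ethanol or Me2SO, final Me2SO up to 77 mM, and harvested on day 4. Total cells were counted on a Coulter counter, and the viable fraction of total cells was determined by trypan blue exclusion.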

HL-60 [2] = assay: Percent of viability for HL-60 cells was determined by dividing number of viable differentiated cells by total number of viable cells, at concentration of 3.0 mM; format: functional, Homo sapiens; summary of the method: as §1
HL-60 [3] = assay: Differentiation studies was conducted with the HL-60 human myeloid leukemia cell line and Total cells were counted with a Coulter counter, at a concentration of 2.5 mM; format: functional
Summary of the method: (§2)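 HL-60 cells seeded at 2×10^5/mL with test agent added from ethanol or Me2SO stock; final Me2SO no more than 77 mM. Total cells counted on a Coulter counter on day 4.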

HL-60 [4] = assay: Differentiation studies was conducted with the HL-60 human myeloid leukemia cell line and Total cells were counted with a Coulter counter, at a concentration of 3.0 mM; format: functional; summary of the method: as §2
HL-60 [5] = assay: Differentiation studies was conducted with the HL-60 human myeloid leukemia cell line and total cells were counted with a Coulter counter, at a concentration of 1.0 mM; format: functional; summary of the method: as §2
HL-60 [6] = assay: Percent of differentiated in HL-60 cells was determined by dividing number of viable differentiated cells by total number of viable cells, at a concentration of 3.0 mM; format: functional, Homo sapiens
Summary of the method: (§3)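 HL-60 cells started at 2×10^5/mL and counted on day 4. Test agents were added from ethanol or Me2SO, with final Me2SO at most 77 mM. Differentiation was scored by formazan production, which requires superoxide from living cells. % D is the number of viable differentiated cells divided by the total number of viable cells.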

HL-60 [7] = assay: Percent of differentiated in HL-60 cells was determined by dividing number of viable differentiated cells by total number of viable cells, at a concentration of 1.0 mM; format: functional, Homo sapiens; summary of the method: as §3
HL-60 [8] = assay: Percent of differentiated in HL-60 cells was determined by dividing number of viable differentiated cells by total number of viable cells, at a concentration of 2.0 mM; format: functional, Homo sapiens; summary of the method: as §3
HL-60 [9] = assay: Percent of differentiated in HL-60 cells was determined by dividing number of viable differentiated cells by total number of viable cells, at a concentration of 2.5 mM; format: functional, Homo sapiens; summary of the method: as §3
HL-60 [10] = assay: Percent of viability for HL-60 cells was determined by dividing number of viable differentiated cells by total number of viable cells, at concentration of 1.0 mM; format: functional, Homo sapiens; summary of the method: as §1
HL-60 [11] = assay: Percent of viability for HL-60 cells was determined by dividing number of viable differentiated cells by total number of viable cells, at concentration of 2.0 mM; format: functional, Homo sapiens; summary of the method: as §1
HL-60 [12] = assay: Differentiation studies was conducted with the HL-60 human myeloid leukemia cell line and total cells were counted with a Coulter counter, at a concentration of 2.0 mM; format: functional; summary of the method: as §2
HL-60 [13] = assay: Percent of differentiated HL-60 cells was determined by dividing number of viable differentiated cells by total number of viable cells, at a concentration of 0.1 mM; format: functional, Homo sapiens; summary of the method: as §3
HL-60 [14] = assay: Percent of differentiated HL-60 cells was determined by dividing number of viable differentiated cells by total number of viable cells, at a concentration of 0.3 mM; format: functional, Homo sapiens; summary of the method: as §3
HL-60 [15] = assay: Percent of differentiated HL-60 cells was determined by dividing number of viable differentiated cells by total number of viable cells, at a concentration of 0.4 mM; format: functional, Homo sapiens; summary of the method: as §3
HL-60 [16] = assay: Percent of differentiated HL-60 cells was determined by dividing number of viable differentiated cells by total number of viable cells, at a concentration of 0.5 mM; format: functional, Homo sapiens; summary of the method: as §3
HL-60 [17] = assay: Percent of viability for HL-60 cells was determined by dividing number of viable differentiated cells by total number of viable cells, at concentration of 0.1 mM; format: functional, Homo sapiens; summary of the method: as §1
HL-60 [18] = assay: Percent of viability for HL-60 cells was determined by dividing number of viable differentiated cells by total number of viable cells, at concentration of 0.3 mM; format: functional, Homo sapiens; summary of the method: as §1
HL-60 [19] = assay: Percent of viability for HL-60 cells was determined by dividing number of viable differentiated cells by total number of viable cells, at concentration of 0.4 mM; format: functional, Homo sapiens; summary of the method: as §1
HL-60 [20] = assay: Percent of viability for HL-60 cells was determined by dividing number of viable differentiated cells by total number of viable cells, at concentration of 0.5 mM; format: functional, Homo sapiens; summary of the method: as §1
HL-60 [21] = assay: Differentiation studies was conducted with the HL-60 human myeloid leukemia cell line andTotal cells were counted with a Coulter counter, at a concentration of 0.3 mM; format: functional; summary of the method: as §2
HL-60 [22] = assay: Differentiation studies was conducted with the HL-60 human myeloid leukemia cell line andTotal cells were counted with a Coulter counter, at a concentration of 0.4 mM; format: functional; summary of the method: as §2
HL-60 [23] = assay: Differentiation studies was conducted with the HL-60 human myeloid leukemia cell line andTotal cells were counted with a Coulter counter, at a concentration of 0.5 mM; format: functional; summary of the method: as §2
HL-60 [24] = assay: Differentiation studies was conducted with the HL-60 human myeloid leukemia cell line and total cells were counted with a Coulter counter, at a concentration of 0.1 mM; format: functional; summary of the method: as §2
HL-60 [25] = assay: Percent of viability for HL-60 cells was determined by dividing number of viable differentiated cells by total number of viable cells, at concentration of 4.0 mM; format: functional, Homo sapiens; summary of the method: as §1
HL-60 [26] = assay: Differentiation studies was conducted with the HL-60 human myeloid leukemia cell line and Total cells were counted with a Coulter counter, at a concentration of 4.0 mM; format: functional; summary of the method: as §2
HL-60 [27] = assay: Percent of differentiated HL-60 cells was determined by dividing number of viable differentiated cells by total number of viable cells, at a concentration of 3.0 mM; format: functional, Homo sapiens; summary of the method: as §3
HL-60 [28] = assay: Percent of differentiated HL-60 cells was determined by dividing number of viable differentiated cells by total number of viable cells, at a concentration of 4.0 mM; format: functional, Homo sapiens; summary of the method: as §3
HL-60 [29] = assay: Percent of differentiated HL-60 cells was determined by dividing number of viable differentiated cells by total number of viable cells, at a concentration of 1.0 mM; format: functional, Homo sapiens; summary of the method: as §3
HL-60 [30] = assay: Percent of differentiated HL-60 cells was determined by dividing number of viable differentiated cells by total number of viable cells, at a concentration of 1.5 mM; format: functional, Homo sapiens; summary of the method: as §3
HL-60 [31] = assay: Percent of differentiated HL-60 cells was determined by dividing number of viable differentiated cells by total number of viable cells, at a concentration of 2.0 mM; format: functional, Homo sapiens; summary of the method: as §3
HL-60 [32] = assay: Differentiation studies was conducted with the HL-60 human myeloid leukemia cell line and Total cells were counted with a Coulter counter, at a concentration of 1.5 mM; format: functional; summary of the method: as §2
HL-60 [33] = assay: Differentiation studies was conducted with the HL-60 human myeloid leukemia cell line and Total cells were counted with a Coulter counter, at a concentration of 2.0 mM (number of experiments = 1); format: functional; summary of the method: as §2
HL-60 [34] = assay: Percent of viability for HL-60 cells was determined by dividing number of viable differentiated cells by total number of viable cells, at concentration of 1.5 mM; format: functional, Homo sapiens; summary of the method: as §1

In the case of `O=C1CCCCN1CCCCCCN1CCCCC1=O`, the V (HL-60 [1]) is reported as 62%, the V (HL-60 [2]) is reported as 25% and the Total cells (HL-60 [3]) is reported as 680000 mL. The Total cells (HL-60 [4]) was 370000 mL, the Total cells (HL-60 [5]) was 830000 mL and the D (HL-60 [6]) was 87%. For the same compound, the D (HL-60 [7]) was 12%, the D (HL-60 [8]) was 40% and the D (HL-60 [9]) was 72%. For the same compound, the V (HL-60 [10]) was 87%, the V (HL-60 [11]) was 65% and the Total cells (HL-60 [12]) was 760000 mL.
Work on `CC1(C)NC(=O)N(CCCCCCN2C(=O)NC(C)(C)C2=O)C1=O` yielded a D (HL-60 [13]) of 9%, a D (HL-60 [14]) of 26% and a D (HL-60 [15]) of 45%. It also gave a D (HL-60 [16]) of 76%, a V (HL-60 [17]) of 96% and a V (HL-60 [18]) of 82%. It also gave a V (HL-60 [19]) of 53%, a V (HL-60 [20]) of 43% and a Total cells (HL-60 [21]) of 480000 mL. For the same compound, the Total cells (HL-60 [22]) was 420000 mL, the Total cells (HL-60 [23]) was 310000 mL and the Total cells (HL-60 [24]) was 870000 mL.
`CNC(=O)CCCCCNC(C)=O` was tested, and the V (HL-60 [2]) was 72%, the V (HL-60 [25]) was 56% and the Total cells (HL-60 [4]) was 680000 mL. The Total cells (HL-60 [26]) was 690000 mL, the D (HL-60 [27]) was 40% and the D (HL-60 [28]) was 71%.
With `CC(=O)NCCCCCC(=O)N(C)C` the D (HL-60 [29]) was 24%, the D (HL-60 [30]) was 13% and the D (HL-60 [31]) was 12%. For the same compound, the Total cells (HL-60 [32]) was 1.07e+06 mL, the Total cells (HL-60 [33]) was 940000 mL and the Total cells (HL-60 [5]) was 700000 mL. The V (HL-60 [10]) was 85%, the V (HL-60 [34]) was 78% and the V (HL-60 [11]) was 82%.
